Publication PMC7056050 (Clinical and Translational Gastroenterology, 2020)

Experiments:
claudin-1 [1] = target: T1, claudin-1 (Mus musculus, UniProt O88551); format: in vivo, CPC;Apc mice; details: wide-field NIR fluorescence after intravenous administration
T1 sequence (O88551 1-211): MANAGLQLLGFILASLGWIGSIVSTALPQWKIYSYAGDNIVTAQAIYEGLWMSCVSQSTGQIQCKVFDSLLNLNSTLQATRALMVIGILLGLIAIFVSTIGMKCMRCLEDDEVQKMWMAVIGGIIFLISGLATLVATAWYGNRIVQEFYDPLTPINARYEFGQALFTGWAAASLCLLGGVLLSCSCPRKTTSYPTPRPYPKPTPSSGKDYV
Method in brief: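 Mice aged 2–4 months ate chlorophyll-free chow for 1 week, were fasted 4–6 h and had the colon rinsed with water. They were under isoflurane 2–4% in oxygen (0.5 L/min). A rigid endoscope in the distal colon gave 671 nm excitation; 200 μM peptide in 200 μL PBS was given i.v. Images were taken 0–24 h and normalised to coregistered reflectance. T/B ratios used mean intensity of three 20×20 μm2 regions each for adenoma and adjacent normal mucosa. Control peptide was imaged in the same mouse 7 days later. n = 6 mice per group; data log-transformed; paired t tests.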

claudin-1 [2] = target: T1, claudin-1; experiment: Side-view confocal endomicroscopy of colon in vivo; design: species or system CPC;Apc mice; details: for Binding/staining pattern in normal colon on confocal images: in vivo, ~1 hour after i.v. 200 μM in 200 μL PBS
claudin-1 [3] = target: T1, claudin-1; experiment: Ex vivo peptide staining; format: binding; details: for Mean fluorescence intensity, adenoma vs normal: ex vivo staining, 0.5 μM peptide, paired t tests, n = 6 per group
Method in brief: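 Distal colon was opened, rinsed in cold PBS, fixed ~48 h in 10% neutral-buffered formalin, moved to 70% ethanol and processed for histology. Adjacent sections were deparaffinized and antigen-retrieved. Blocking was 2% BSA ~1 h, then 0.5 μM peptide for 10 min. For colocalization, peptide came first, then anti-claudin-1 antibody detected with AF488 goat anti-rabbit IgG. Imaged by inverted confocal microscopy.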

[4] = Biodistribution in major organs; design: species or system CPC;Apc mice; details: organs ex vivo ~1 hour after i.v. injection, IVIS, n = 6
Method in brief: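 CPC;Apc mice received 200 μL PBS containing 200 μM labelled peptide, control peptide or free Cy5.5 i.v. They were sacrificed ~1 h later. Organs were rinsed in cold PBS, dried and imaged unperfused (ex 640 nm, em 720 nm). Intensity was averaged from three regions per organ. Values were log-transformed and fitted to an ANOVA with 24 means (3 groups, 8 tissues) plus mouse effects.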

[5] = Serum stability by HPLC, incubation in mouse serum ex vivo; format: in vitro ADME; details: 30 uM peptide in mouse serum at 37 °C, supernatant analysed by HPLC
Method in brief: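 Peptide at 30 uM was incubated in mouse serum at 37 °C for up to 24 h. Samples were taken at 0, 1, 2 and 24 h and centrifuged at 14,000 rpm. Supernatant aliquots were analysed by HPLC at each time point.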

[6] = ex vivo, peptide then anti-claudin-1 antibody-AF488, merged image

Row | Fluorescence signal from nonpolypoid adenoma (claudin-1 [1]) | Fluorescence signal from polypoid adenoma (claudin-1 [1]) | Staining of adenoma and normal colon sections (claudin-1 [3]; 0.5 μM peptide for 10 minutes on formalin-fixed sections, confocal microscope) | Mean fluorescence intensity, adenoma vs adjacent normal colon [4] | Peptide stability in mouse serum by HPLC at 24 hours [5] | Correlation ρ of co-staining with anti-claudin-1 antibody, adenoma (claudin-1 [3]; [6]) | Correlation ρ of co-staining with anti-claudin-1 antibody, normal colon (claudin-1 [3]; [6]) | Substance | Binding/staining pattern in normal colon on confocal images (claudin-1 [2]) | Mean fluorescence intensity, adenoma vs normal (claudin-1 [3]) | Mean fluorescence intensity, adenoma vs adjacent normal colon (claudin-1 [2]; confocal, ~1 hour after injection, paired t test, n = 11 mice)
1 | minimal signal | minimal signal | Minimal signal |  |  |  |  | SPTSSRR [SPT*-Cy5.5, reference compound] | vague appearance of crypt structures | No difference | 
2 | increased intensity |  |  | significantly greater | signs of peptide breakdown | 0.66 | 0.60 | RTSPSSR [RTS*-Cy5.5] | binding at tight junctions in between cells | significantly greater for adenoma vs normal | significantly greater for adenoma than for adjacent normal colon
